Compounds with a hit are over-represented: about 2.1% of the library has one in this group of screens.
CCR6 antag = CCR6 (human) receptor antagonism; P51684; CHO-K1 CCR6 PathHunter beta-arrestin, luminescence, CCL20-stimulated; inhibition, % at 20 µM; 340,000 tested, 0.49% active;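 active = compounds whose inhibition of the agonist-driven luminescence signal at 20 µM reaches about 50%, limit read from the data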;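 also: cells stimulated with CCL20 at 14 nM final; plate controls were DMSO with CCL20 for no effect and DMSO without agonist for full effect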
EBI2 block = EBI2 (human) antagonism; AID 651636; 360,000 tested, 0.81% active; EBI2 beta-arrestin recruitment, luminescence, 7a,25-OHC stimulated; inhibition, % at 5 µM; in the data active = inhibition above about 38%;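 also: enzyme fragment complementation signal reports receptor beta-arrestin coupling in cells; 0% = agonist plus DMSO wells and 100% = wells without agonist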
CXCR6 block = blocks human CXCR6 beta-arrestin recruitment; CHO-K1 PathHunter CXCR6 beta-arrestin, luminescence; inhibition, % at 20 µM; 360,000 tested, 0.36% active; in the data active = inhibition above about 34%, passing the limit was not always enough;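 also: antagonist mode with CXCL16 agonist at 10 nM final; 0% = 10 nM CXCL16 with DMSO and 100% = unstimulated wells without agonist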
Target sequence (O00574 whole entry, looked up): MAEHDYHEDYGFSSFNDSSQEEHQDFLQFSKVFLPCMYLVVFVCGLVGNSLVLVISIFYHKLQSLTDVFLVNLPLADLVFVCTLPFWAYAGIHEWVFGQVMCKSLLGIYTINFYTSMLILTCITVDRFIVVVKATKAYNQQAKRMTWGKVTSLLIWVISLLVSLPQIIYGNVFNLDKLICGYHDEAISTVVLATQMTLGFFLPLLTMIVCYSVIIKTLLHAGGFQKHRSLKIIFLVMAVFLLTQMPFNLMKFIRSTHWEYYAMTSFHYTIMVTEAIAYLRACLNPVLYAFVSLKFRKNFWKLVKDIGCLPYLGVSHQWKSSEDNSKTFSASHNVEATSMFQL
APJ ag = APJ receptor agonism. 330,000 tested, 0.11% active. P35414. activation, % at 20 µM. CHO-K1 APJ PathHunter beta-arrestin, luminescence; 0% DMSO wells, 100% apelin;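 active = activation more than six SD over the plate average, tested at 20 µM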;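 also: 0% = DMSO alone and 100% = apelin-13 at 10 nM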
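Assay system: CHO-K1 cells stably expressing ProLink-tagged human APJ and arrestin–beta-gal acceptor. Compound dosing: 20 µM single point, 1% DMSO. Times: 16-18 h seeding, 90 min dark compound exposure, 60 min detection. Detection: beta-gal luminescence. Evaluation: APJ–arrestin association signal. Controls: negative DMSO alone, positive Apelin-13 at 10 nM.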
m5-HT2A agonist = agonists of mouse serotonin 5-HT2A receptor (HTR2A); CHO-K1 mHTR2A beta-arrestin complementation, luminescence; percent of 30 µM serotonin response; P35363; 360,000 tested, 0.66% active; AID 624169; activation, % at 7.6 µM;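 active = activation above a run cutoff, the mean activation of all tested compounds plus 3 SD, cut at about 14% in these data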;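 also: 0% = plate median of compound wells and 100% = 30 µM serotonin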
APJ antagonist = APJ receptor antagonism; P35414; CHO-K1 APJ beta-arrestin complementation, luminescence; inhibition, % at 20 µM; 330,000 tested, 0.32% active;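 active = inhibition above about 40% at 20 µM, limit read from the data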;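 also: cells challenged with 10 nM apelin-13 agonist together with compound; plate controls were apelin-13 plus DMSO wells for no effect and DMSO wells lacking apelin-13 for full effect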
OPRM1 ag = counter-screen for mouse HTR2A agonists: human mu opioid receptor agonists; U2OS OPRM1 beta-arrestin PathHunter, luminescence; DMSO 0%, DAMGO 9.3 µM 100%; activation, % at 9.3 µM; 2,300 tested, 5.3% active; shares compounds with m5-HT2A agonist;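 active = mean activation above the mean of DMSO-only wells plus 3 SD, cut at about 0.5% in these data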
m5-HT2A ag conf = confirmation of mouse HTR2A serotonin receptor agonists | CHO-K1 PathHunter beta-arrestin recruitment, luminescence; DMSO 0%, 30 µM serotonin 100% | AID 624381 | shares compounds with m5-HT2A agonist | activation, % at 7.6 µM | 2,300 tested, 19% active;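 active = mean activation across triplicates above the hit threshold derived in the original primary screen, cut at about 15% in these data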
An asterisk follows results filed as active.

How did CCC(=O)n1nc(-c2ccc(Cl)cc2)nc1SC do in these assays?
CCR6 antag: 7; EBI2 block: 9; CXCR6 block: -16; APJ ag: -4; m5-HT2A agonist: -2; APJ antagonist: -8

What do the screens show for `CCOC(=O)C1CCN(Cc2cnc(NC(=O)OC)s2)CC1`?
CCR6 antag: 0; EBI2 block: -9; CXCR6 block: -4; APJ ag: 0; m5-HT2A agonist: 16*; APJ antagonist: 15; OPRM1 ag: 0; m5-HT2A ag conf: 23*

Results for O=C(NCC(=O)N(c1cccnc1)C(C(=O)NCc1ccco1)c1ccccc1)c1ccco1 (configuration not stated) ?
CCR6 antag: 10; EBI2 block: -7; CXCR6 block: 1; APJ ag: -1; m5-HT2A agonist: 15*; APJ antagonist: 11; OPRM1 ag: 0; m5-HT2A ag conf: 10

Results for Cc1cc2c(=O)n(C)c(SCC(=O)Nc3ccc(F)cc3)nc2s1 ?
CCR6 antag: 4; EBI2 block: -7; CXCR6 block: -3; m5-HT2A agonist: 7

How did CC(C)N1CCN(c2ccc(OC[C@H]3CO[C@](Cn4cncn4)(c4ccc(Cl)cc4Cl)O3)cc2)CC1 do in these assays?
CCR6 antag: 11; EBI2 block: -4; CXCR6 block: 1; APJ ag: 7; m5-HT2A agonist: -8; APJ antagonist: 3

What do the screens show for `CN(C)c1ccc(NC(=O)CSc2nc(C3CC3)nc3ccccc23)cc1`?
CCR6 antag: 2; EBI2 block: 4; CXCR6 block: 1; APJ ag: -1; m5-HT2A agonist: -1; APJ antagonist: 11

Results for O=C(Nc1ccc(F)cc1F)Nc1ccccc1C(=O)NCCN1CCNC1=O ?
CCR6 antag: 10; EBI2 block: 3; CXCR6 block: 3; APJ ag: 0; m5-HT2A agonist: 40*; APJ antagonist: 2; OPRM1 ag: 0; m5-HT2A ag conf: -1

How did CCN1CCN(C(CNS(=O)(=O)c2ccc(OC)cc2)c2cccnc2)CC1 (configuration not stated) do in these assays?
CCR6 antag: 13; EBI2 block: 2; CXCR6 block: 3; APJ ag: 0; m5-HT2A agonist: 15*; APJ antagonist: 0; OPRM1 ag: -1; m5-HT2A ag conf: -5

How did Cc1ccc(NC(=O)C2(C)CCN2C(=O)c2ccccc2CCc2ccccc2)cc1C (configuration not stated) do in these assays?
EBI2 block: 22; CXCR6 block: 7; m5-HT2A agonist: -12

What do the screens show for `CCOc1ccc(S(=O)(=O)NCC2(N3CCCCC3)CCCCC2)cc1`?
CCR6 antag: 17; EBI2 block: -2; CXCR6 block: 6; APJ ag: -4; m5-HT2A agonist: 17*; APJ antagonist: -1; OPRM1 ag: -1; m5-HT2A ag conf: -1

How did O=S1(=O)NC(=NCc2ccccc2)c2ccccc21 do in these assays?
CCR6 antag: -2; EBI2 block: -3; CXCR6 block: 4; APJ ag: -6; m5-HT2A agonist: -5; APJ antagonist: -10

What do the screens show for `CCOc1ccccc1C1C(C(=O)Nc2ccccc2OC)=C(C)Nc2nc(CCCO)nn21` (configuration not stated)?
CCR6 antag: 7; EBI2 block: -5; CXCR6 block: 8; APJ ag: -1; m5-HT2A agonist: 30*; APJ antagonist: -3; OPRM1 ag: -1; m5-HT2A ag conf: -3

How did CC1CCCN(S(=O)(=O)c2ccc(CN3C(=O)c4cccnc4C3=O)cc2)C1 (configuration not stated) do in these assays?
CCR6 antag: 14; EBI2 block: -1; CXCR6 block: -1; APJ ag: -2; m5-HT2A agonist: -1; APJ antagonist: 13

Results for COc1cccc2sc(N3CCN(C(=O)c4ccc([N+](=O)[O-])o4)CC3)nc12 ?
CCR6 antag: -13; EBI2 block: 4; CXCR6 block: -27; APJ ag: 30; m5-HT2A agonist: -5; APJ antagonist: -143

What do the screens show for `C[C@@H]1CN([C@@H](C)CO)C(=O)c2cc(C#Cc3cccc(F)c3)cnc2O[C@@H]1CN(C)CC1CCOCC1`?
EBI2 block: 2; CXCR6 block: 1; m5-HT2A agonist: 7

What do the screens show for `CN1CCc2cccc3c2C1Cc1ccc(O)c(O)c1-3` (configuration not stated)?
CCR6 antag: -2; EBI2 block: -12; CXCR6 block: -10; APJ ag: 3; m5-HT2A agonist: 44*; APJ antagonist: -4; OPRM1 ag: 0.6*; m5-HT2A ag conf: 135*

What do the screens show for `CCOC(=O)c1ccc(NC(=O)Cn2nnc(-c3ccccc3)n2)cc1`?
CCR6 antag: -6; EBI2 block: 1; CXCR6 block: 8; APJ ag: 0; m5-HT2A agonist: 21*; APJ antagonist: -3; OPRM1 ag: 0; m5-HT2A ag conf: 2

How did COc1ccc(C(=O)NCCn2cc(SCC(N)=O)c3ccccc32)cc1 do in these assays?
CCR6 antag: 8; EBI2 block: -7; CXCR6 block: -1; APJ ag: -3; m5-HT2A agonist: 16*; APJ antagonist: 17; OPRM1 ag: -1; m5-HT2A ag conf: -6

How did CC(C)C[C@H]1CN=C(N(C)C)N1CC(C)C do in these assays?
CCR6 antag: 4; EBI2 block: 0; CXCR6 block: 0; APJ ag: -2; m5-HT2A agonist: 24*; APJ antagonist: 10; OPRM1 ag: -1; m5-HT2A ag conf: -2

How did CC(C)CC(=O)N1CCN(Cc2ccc3c(c2)OCO3)CC1 do in these assays?
CCR6 antag: 15; EBI2 block: 5; CXCR6 block: -6; APJ ag: 1; m5-HT2A agonist: 19*; APJ antagonist: -9; OPRM1 ag: 0.6*; m5-HT2A ag conf: 36*

Results for CCC(=O)c1ccc(OCC(=O)OCc2csc(CC(=O)Nc3ccccc3C)n2)cc1 ?
EBI2 block: 3; CXCR6 block: 0; m5-HT2A agonist: 19*; OPRM1 ag: -1; m5-HT2A ag conf: -5

How did CCOC(=O)N1CCN(C(c2ccccc2)c2sc3nc(C)nn3c2O)CC1 (configuration not stated) do in these assays?
CCR6 antag: 0; EBI2 block: 1; CXCR6 block: 1; APJ ag: -1; m5-HT2A agonist: 3; APJ antagonist: 18

How did CCOC(=O)c1ccccc1NC(=O)c1ccc2c(SCC(=O)O)c3c(nc2c1)CCCC3 do in these assays?
CCR6 antag: 8; EBI2 block: -2; CXCR6 block: 2; APJ ag: -3; m5-HT2A agonist: 15*; APJ antagonist: 15; OPRM1 ag: -1; m5-HT2A ag conf: -1
